Calls of active or inactive are those of the source. The calls are words filed in the database; no cut-off is given here.
target: Aldo-keto reductase family 1 member B1 (Homo sapiens, UniProt P15121); experiment: Inhibition of human recombinant AKR1B1 expressed in Escherichia coli BL21(DE3)pLysS using L-idose as substrate by NADPH oxidation based absorbance analysis; details: not given

Row | Compound | IC50
1 | O=C(O)CCN1C(=O)/C(=C/c2ccc(OCCCCc3ccccc3)cc2)SC1=S | 60.7 µM
2 | O=C(O)CCN1C(=O)/C(=C/c2ccc(OCCCc3ccccc3)cc2)SC1=S | 38.2 µM

target: T1, Tyrosine-protein phosphatase non-receptor type 1 (Homo sapiens, UniProt P18031); experiment: Inhibition of N-terminal polyHis-tagged human PTP1B1 (1 to 303 residues) expressed in Escherichia coli BL21(DE3)pLysS using pNPP as substrate by spectrophotometric analysis; details: not given
T1 sequence (P18031 whole entry): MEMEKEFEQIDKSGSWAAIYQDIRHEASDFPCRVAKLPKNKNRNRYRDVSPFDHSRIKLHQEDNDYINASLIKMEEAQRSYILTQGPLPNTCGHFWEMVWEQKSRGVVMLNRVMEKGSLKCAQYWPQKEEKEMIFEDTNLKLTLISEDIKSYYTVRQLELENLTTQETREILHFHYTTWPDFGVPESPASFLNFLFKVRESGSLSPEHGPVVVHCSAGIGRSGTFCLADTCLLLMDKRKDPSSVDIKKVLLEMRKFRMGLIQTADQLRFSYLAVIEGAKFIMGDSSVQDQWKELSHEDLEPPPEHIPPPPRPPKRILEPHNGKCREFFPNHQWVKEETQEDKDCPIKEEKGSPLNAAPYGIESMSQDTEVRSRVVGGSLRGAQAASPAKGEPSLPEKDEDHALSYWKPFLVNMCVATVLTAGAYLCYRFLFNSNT
Summary of the method: (§1)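 His-tagged human PTP1B (1–303) from E. coli BL21(DE3)pLysS, assayed in 0.075 M β,β-dimethylglutarate pH 7.0 with 1 mM EDTA, 0.1 mM DTT and pNPP. Reaction stopped with 0.1 M KOH; p-nitrophenol read at 400 nm. IC50 from 15–16 inhibitor concentrations in triplicate, normalized to control, fitted by nonlinear regression. Single-point residual activity at 5 µM.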

Row | Compound | IC50
3 | O=C(O)CCN1C(=O)/C(=C/c2ccc(OCCCCc3ccccc3)cc2)SC1=S | 2.9 µM

target: T2, Tyrosine-protein phosphatase non-receptor type 1 (Homo sapiens) (UniProt P18031); experiment: Inhibition of N-terminal polyHis-tagged human PTP1B1 (1 to 303 residues) expressed in Escherichia coli BL21(DE3)pLysS assessed as enzyme residual activity using pNPP as substrate at 5 uM by spectrophotometric analysis; details: not given; summary of the method: as §1
T2 sequence (whole entry): T1 sequence (P18031 whole entry)

Row | Compound | Activity
4 | O=C(O)CCN1C(=O)/C(=C/c2ccc(OCCCc3ccccc3)cc2)SC1=S | 99.8%

target: T3, Tyrosine-protein phosphatase non-receptor type 2 (Homo sapiens, UniProt P17706); experiment: Inhibition of N-terminal polyHis-tagged human recombinant TC-PTPb (1 to 415 residues) expressed in Escherichia coli BL21(DE3)pLysS; details: not given
T3 sequence (P17706 whole entry): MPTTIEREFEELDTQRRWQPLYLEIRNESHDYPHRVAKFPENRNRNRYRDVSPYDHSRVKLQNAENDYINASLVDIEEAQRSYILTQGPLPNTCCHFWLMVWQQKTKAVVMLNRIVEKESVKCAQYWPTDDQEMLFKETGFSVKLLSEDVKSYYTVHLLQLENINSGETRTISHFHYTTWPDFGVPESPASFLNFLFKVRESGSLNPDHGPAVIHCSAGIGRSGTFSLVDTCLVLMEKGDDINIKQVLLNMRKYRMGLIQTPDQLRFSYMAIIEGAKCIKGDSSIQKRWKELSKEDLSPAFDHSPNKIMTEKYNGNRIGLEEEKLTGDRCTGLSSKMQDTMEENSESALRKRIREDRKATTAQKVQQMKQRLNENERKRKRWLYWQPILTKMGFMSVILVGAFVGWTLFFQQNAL

Row | Compound | IC50
5 | O=C(O)CCN1C(=O)/C(=C/c2ccc(OCCCCc3ccccc3)cc2)SC1=S | 9.1 µM

target: T2, Tyrosine-protein phosphatase non-receptor type 1 (Homo sapiens); experiment: Reversible inhibition of N-terminal polyHis-tagged human PTP1B1 (1 to 303 residues) expressed in Escherichia coli BL21(DE3)pLysS using pNPP as substrate pretreated with enzyme for 60 mins followed by 400-fold dilution with buffer containing substrate and measured after 15 mins by spectrophotometric analysis; details: time 75.0 min
Summary of the method: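 PTP1B incubated 60 min at 37 °C with saturating inhibitor, then diluted 400-fold into assay buffer containing 2.5 mM pNPP. Stopped after 15 min with 0.2 M KOH; absorbance read at 400 nm. Normalized to enzyme diluted with DMSO; mean ± SEM (n = 3).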

Row | Compound | inhibition
6 | O=C(O)CCN1C(=O)/C(=C/c2ccc(OCCCCc3ccccc3)cc2)SC1=S | Active

target: T1, Tyrosine-protein phosphatase non-receptor type 1; experiment: Mixed non-competitive inhibition of N-terminal polyHis-tagged human PTP1B1 (1 to 303 residues) expressed in Escherichia coli BL21(DE3)pLysS assessed as apparent dissociation constant for EI complex using pNPP as substrate by Lineweaver-Burk plot analysis; details: not given
Summary of the method: (§2)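 PTP1B initial pNPP hydrolysis rates measured at seven pNPP concentrations (0.5–25 mM) and at least three inhibitor concentrations, in triplicate. Data fitted to Michaelis–Menten; KM and Vmax dependence on inhibitor analysed by Lineweaver–Burk plots.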

Row | Compound | Ki
7 | O=C(O)CCN1C(=O)/C(=C/c2ccc(OCCCCc3ccccc3)cc2)SC1=S | 0.6 µM

target: T1, Tyrosine-protein phosphatase non-receptor type 1; experiment: Mixed non-competitive inhibition of N-terminal polyHis-tagged human PTP1B1 (1 to 303 residues) expressed in Escherichia coli BL21(DE3)pLysS assessed as apparent dissociation constant for ESI complex using pNPP as substrate by Lineweaver-Burk plot analysis; details: not given; summary of the method: as §2

Row | Compound | Ki
8 | O=C(O)CCN1C(=O)/C(=C/c2ccc(OCCCCc3ccccc3)cc2)SC1=S | 2.4 µM

system: C2C12; experiment: Cytotoxicity against mouse C2C12 cells assessed as reduction in cell viability at 20 uM incubated for 24 hrs by MTT assay; format: toxicity, cell-based; details: c2c12, 24 h
Summary of the method: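 C2C12 myoblasts were differentiated for 96 h in DMEM with 2% horse serum, then held 24 h in complete medium with 20 µM compound, DMSO vehicle as control. MTT 0.5 mg/mL was added, cells lysed in DMSO, absorbance read, and values normalized to vehicle. Quadruplicate, mean ± SD (n = 4).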

Row | Compound | Activity
9 | O=C(O)CCN1C(=O)/C(=C/c2ccc(OCCCCc3ccccc3)cc2)SC1=S | Non-Toxic

target: T4, Tyrosine-protein phosphatase non-receptor type 1 (Mus musculus) (UniProt P35821); experiment: Inhibition of PTP1B in mouse C2C12 cells assessed as increase in Akt phosphorylation by measuring increase in ratio of pAkt to Akt at 20 uM treated for 15 mins by western blot analysis; format: cell-based; details: not given
T4 sequence (whole entry): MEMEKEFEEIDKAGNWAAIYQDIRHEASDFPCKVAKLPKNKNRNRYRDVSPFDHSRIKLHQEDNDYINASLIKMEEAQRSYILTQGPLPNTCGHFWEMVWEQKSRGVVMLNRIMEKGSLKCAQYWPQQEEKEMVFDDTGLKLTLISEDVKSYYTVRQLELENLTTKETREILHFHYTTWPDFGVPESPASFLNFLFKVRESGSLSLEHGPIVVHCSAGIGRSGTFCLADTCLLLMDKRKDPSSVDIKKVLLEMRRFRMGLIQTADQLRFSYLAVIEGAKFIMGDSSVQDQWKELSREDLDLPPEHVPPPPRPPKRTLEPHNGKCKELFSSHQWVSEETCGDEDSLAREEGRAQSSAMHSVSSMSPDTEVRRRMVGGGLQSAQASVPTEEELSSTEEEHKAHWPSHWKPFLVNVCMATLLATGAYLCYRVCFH
Summary of the method: (§3)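 C2C12 cells starved 24 h, then given 10 nM insulin, 20 µM compound, or both, for 15 min. Washed in cold PBS, lysed in 1X Laemmli buffer, run on SDS-PAGE, blotted to PVDF. Probed with antibodies to phospho-Akt and total Akt, with actin as loading control. Bands quantified; triplicate, mean ± SD (n = 3).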

Row | Compound | inhibition
10 | O=C(O)CCN1C(=O)/C(=C/c2ccc(OCCCCc3ccccc3)cc2)SC1=S | Active

target: T4, Tyrosine-protein phosphatase non-receptor type 1 (Mus musculus); experiment: Inhibition of PTP1B in mouse C2C12 cells assessed as potentiation of insulin-induced Akt phosphorylation by measuring increase in ratio of pAkt to Akt at 20 uM treated for 15 mins in presence of insulin by western blot analysis; format: cell-based; details: not given; summary of the method: as §3

Row | Compound | inhibition
11 | O=C(O)CCN1C(=O)/C(=C/c2ccc(OCCCCc3ccccc3)cc2)SC1=S | Active

Source: ChEMBL document CHEMBL5360543, “Designed multiple ligands for the treatment of type 2 diabetes mellitus and its complications: Discovery of (5-arylidene-4-oxo-2-thioxothiazolidin-3-yl)alkanoic acids active as novel dual-targeted PTP1B/AKR1B1 inhibitors” (Eur J Med Chem, 2023)
